“Also recorded” adds a separate entry of the source. Read-outs that look alike come from different tables or passages of the source. Ends that are not written are not given here.
What was measured:
[1] = system: Ad3; test: Direct viral time kill assay, Ad3; type: cell-based, adenovirus; conditions: Ad3, 500 μg/ml peptide, 4 hours; ANOVA p = 0.008
Procedure, shortened: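 Ad3 reference strain grown in A549 cells. Peptide stock in sterile water, diluted in tryptone-saline (pH 5.5). Final mix: 500 μg/ml peptide with ~10⁴ PFU/ml virus, or tryptone-saline control, at 37°C. At 1 and 4 h, aliquots diluted in ice-cold medium with 10% FBS, then plated on A549 monolayers (37°C, 5% CO₂). After 8-9 days, gentian violet-stained plaques counted as PFU/ml. Log₁₀ titers by ANOVA/Fisher; 7 repeats.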

[2] = system: bacteria; conditions: cited from earlier work
[3] = system: Ad5; test: TOTO-1 assay, Ad5 capsid integrity; set-up: species or system adenovirus; conditions: 5 hours at 37°C; for TOTO-1 fluorescence / Ad5 capsid integrity (in words): Ad5, peptide 10-500 μg/ml
[4] = system: Ad5; test: Direct viral time kill assay, Ad5; type: cell-based, adenovirus; conditions: Ad5, 500 μg/ml peptide; for inhibition of Ad5 vs tryptone-saline control (in words): 4 hours, ANOVA p < 0.001
Procedure, shortened: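 Ad5 clinical isolate grown in A549 cells. Peptide stock in sterile water, diluted in tryptone-saline (pH 5.5); mixed with virus to 500 μg/ml final, ~10⁴ PFU/ml; 37°C water bath. Aliquot at 1 h quenched in ice-cold medium with 10% FBS, diluted, plated on A549 monolayers (37°C, 5% CO₂). Gentian violet stain at 7 days, plaques counted, titer as PFU/ml; 7 repeats; log₁₀ ANOVA, Fisher comparisons.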

[5] = system: Ad5; test: Increasing Concentration Direct Inhibition Assay, Ad5; type: cell-based, adenovirus
[6] = system: HSV-1; test: Increasing Concentration Direct Inhibition Assay, HSV-1; type: cell-based, herpes simplex virus type 1
Procedure, shortened: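 HSV-1 McKrae strain, grown in Vero cells. Virus incubated with test compound at a range of concentrations in tryptone-saline. Titers were determined by plaque assay. Each concentration has its own tryptone-saline control. Log reduction is the mean titer difference between treated virus and that control.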

[7] = system: HSV-1; test: TOTO-1 assay, HSV-1 envelope/capsid integrity; set-up: species or system herpes simplex virus type 1; conditions: 5 hours at 37°C
Procedure, shortened: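 HSV-1 McKrae grown in Vero cells. Test compound (2-500 μg/ml) incubated with or without virus (~5 × 10⁴ PFU/ml), 5 h, 37°C. Mixture added to 120 nM TOTO-1 in tryptone-saline pH 8.0; fluorescence read at 485/20 nm excitation, 516/20 nm emission. Signal = raw minus peptide- and virus-derived fluorescence; adenovirus DNA standards. Run in duplicate; repeated at least twice on different days.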

For “Asn-Gln-------------Gly-Arg-His-Phe-Cys-Gly-Gly-Ala-Leu-Ile-His-Ala-Arg-Phe-Val-Met-Thr-Ala-Ala-Ser-Ser-Phe-Gln [Peptide C]”, the “inhibition of Ad3 vs tryptone-saline control (in words)” value [1] was “statistically-significant reduction in viral titers”.

In the case of “Asn-Gln-------------Gly-Arg-His-Phe-Ser-Gly-Gly-Ala-Leu-Ile-His-Ala-Arg-Phe-Val-Met-Thr-Ala-Ala-Ser-Ser-Phe-Gln [Peptide D]”, the “inhibition of Ad3 vs tryptone-saline control (in words)” value [1] is listed as “statistically-significant reduction in viral titers” and the “antibacterial activity (in words)” value ([2]; ref Previous studies) is listed as “inactive”.

For “IQSPAGQSRCGGFLVREDFVLTAAHCWG (cysteine pairing not given here) [Cathepsin G20-47 peptide, reference compound]”, the “TOTO-1 fluorescence / Ad5 capsid integrity (in words)” value [3] is listed as “minimal fluorescence; also recorded: no disruptive effect on Ad5 capsid integrity” and the “antibacterial activity (in words)” value [2] is listed as “negligible antibacterial activity”.

For “NQGRHFCGGALIHARFVMTAASCFQ (cysteine pairing not given here) [Peptide A]”, the “inhibition of Ad3 vs tryptone-saline control (in words)” value [1] was “statistically-significant reduction in viral titers”, the “inhibition of Ad5 at 1 hour (in words)” value ([4]; 1 hour incubation, data not shown) was “significantly inhibited” and the “inhibition of Ad5 vs tryptone-saline control (in words)” value [4] was “significantly greater inhibitory activity than the tryptone-saline control”. The initial inhibitory concentration ([5]; Ad5, 4 hours incubation) was 50 µg/mL, the “inhibitory effect (log reduction of viral titers) above 100 μg/ml” value ([5]; Ad5, peptide above 100 μg/ml (up to 750 μg/ml), 4 hours incubation) was roughly 2 log reductions and the initial inhibitory concentration ([6]; HSV-1, 4 hours incubation) was 50 µg/mL. For the same substance, the “inhibitory effect (log reduction of viral titers) above 100 μg/ml” value ([6]; HSV-1, peptide above 100 μg/ml (up to 750 μg/ml), 4 hours incubation) was roughly 2 log reductions, the “increase in TOTO-1 fluorescence” value ([3]; Ad5, peptide 500 μg/ml, 120 nM TOTO-1) was 65-85% and the “TOTO-1 fluorescence / Ad5 capsid integrity (in words)” value [3] was “dose-dependent increase in TOTO-1 fluorescence”. The “TOTO-1 fluorescence with HSV-1 between 10 and 100 μg/ml (in words)” value ([7]; HSV-1, peptide 10 to 100 μg/ml) was “no increase in fluorescence” and the “TOTO-1 fluorescence with HSV-1 from 100 to 500 μg/ml (in words)” value ([7]; HSV-1, peptide 100 to 500 μg/ml) was “increasing fluorescence”.

In the case of NQGRHFSGGALIHARFVMTAASCFQ [Peptide B], the “inhibition of Ad3 vs tryptone-saline control (in words)” value [1] is reported as “statistically-significant reduction in viral titers” and the “inhibition of Ad5 vs tryptone-saline control (in words)” value [4] is reported as “significantly greater inhibitory activity than the tryptone-saline control”.

Source: article PMC2749063 (Current eye research, 2009)
